Experiment [1] concerns Nucleic Acid. The experiment can be described thus: Apparent binding constant against calf thymus DNA was determined. It is filed as nucleic-acid assay. The conditions noted are these: Bos taurus.
For another experiment, the system named is Tumor Cell line. The experiment can be described thus: In vitro anticancer activity against cultured 60 human tumor cell lines. The experiment is classed as functional. An outline of the steps:
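NCI screen panel of about 60 human tumor cell lines from nine tissue types. GI50 is the concentration causing 50% growth inhibition, reported as the mean-graph midpoint (mean of the individual cell-line GI50 values).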

Experiment [2] concerns Nucleic Acid. The experiment can be described thus: Concentration of compound required for cross linking 50% of T-7 DNA, Acid. It is filed as functional. An outline of the steps:
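T-7 coliphage DNA was incubated with drug at 5–200 μM in citrate phosphate, 10 mM Na⁺, pH 4.0, aerobically for 4 h. The cross-linked fraction came from Hoechst 33258 fluorescence (ex 355/em 460 nm) read before and after a 95 °C heat and ice chill, relative to a drug-free control; ICL50 is the drug concentration giving 50% cross-linking.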

Experiment [3] relates to Nucleic Acid. As to the kind of experiment: Concentration of compound required for cross linking 50% of T-7 DNA, Na2S2O4. It is filed as functional. In a few lines: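 T-7 coliphage DNA (100 μM) with drug at 0.5–15 μM in 0.015 M Tris·HCl, pH 7.4, was deaerated and given a 10-fold molar excess of Na₂S₂O₄ for 60 min under argon. Hoechst 33258 (100 nM) fluorescence (ex 355/em 460 nm) was read before and after heating at 95 °C and chilling. Cross-linked fraction was taken relative to a drug-free control; ICL50 is the concentration giving 50% cross-linked DNA.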

For experiment [4], the system named is Nucleic Acid. As to the kind of experiment: Compound was tested on efficacy of Cross-Linking of tyrT DNA, acid at a concentration 400 uM. It is filed as functional. In a few lines: (§1)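 The labeled 162-bp tyrT DNA fragment was incubated with drug in citrate phosphate, pH 4.0, aerobically for 2 h. It was ethanol-precipitated, denatured at 94 °C for 4 min, and resolved on an 8% denaturing polyacrylamide gel at about 55 °C; cross-linked bands were detected by phosphor screen.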

For experiment [5], the system named is Nucleic Acid. The experiment can be described thus: Concentration of compound required for cross linking 5% of tyrT DNA, Na2S2O4. The experiment is classed as functional. An outline of the steps:
(§2)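 The 5'-³²P-labeled 162-bp tyrT DNA fragment (10 ng) was mixed with drug at various concentrations in Tris/EDTA buffer and deaerated with nitrogen. Dithionite was added from a 50 mM stock, and the mix was kept on ice in the dark for 1 h. After ethanol precipitation it was denatured at 94 °C for 4 min and run on an 8% denaturing polyacrylamide gel; cross-linked species were quantified by phosphor screen.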

Experiment [6] concerns Nucleic Acid. As to the kind of experiment: Concentration of compound required for cross linking 50% of tyrT DNA, Na2S2O4. The experiment is classed as functional. In a few lines:
as §2

Experiment [7] deals with Nucleic Acid. As to the kind of experiment: Compound was tested on efficacy of Cross-Linking of pBR322 DNA, acid at 40 uM. It is filed as functional. In a few lines:
(§3)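 The 3'-³²P-labeled, EcoRI-linearized pBR322 DNA was incubated with drug in 10 mM sodium phosphate, pH 4, aerobically for 2 h with no reductant. It was heat-denatured in DMSO strand-separation buffer and separated on 1% agarose, and percent cross-linked DNA was quantified by phosphorimaging.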

Experiment [8] concerns Nucleic Acid. As to the kind of experiment: Compound was tested on efficacy of Cross-Linking of pBR322 DNA, Na2S2O4. The experiment is classed as functional. An outline of the steps: (§4)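 pBR322 DNA linearized with EcoRI and 3'-end labeled with α-³²P-dATP by Klenow. About 100 ng was mixed with drug at various concentrations in 10 mM sodium phosphate/1 mM EDTA, pH 7.5, argon-deaerated, then reduced with dithionite for 45 min at room temperature. It was then denatured in 30% DMSO strand-separation buffer at 90 °C for 5 min, run on 1% agarose, and the cross-linked fraction quantified by phosphorimaging.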

Experiment [9] concerns Nucleic Acid. The experiment can be described thus: Compound was tested on efficacy of Cross-Linking of tyrT DNA, acid at >400 uM. The experiment is classed as functional. An outline of the steps: as §1
In experiment [10] the test system is Nucleic Acid. The experiment can be described thus: Concentration of compound required for cross linking 50% of pBR322 DNA, Na2S2O4. It is filed as functional. An outline of the steps:
as §4

The subject of experiment [11] is Nucleic Acid. The experiment can be described thus: Compound was tested on efficacy of Cross-Linking of pBR322 DNA, acid at 1 uM. The experiment is classed as functional. In a few lines: as §3
For experiment [12], the system named is Nucleic Acid. The experiment can be described thus: Concentration of compound required for cross linking 50% T-7 DNA, Acid. The experiment is classed as functional. An outline of the steps: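 T-7 coliphage DNA (100 μM) with drug at 5–200 μM in citrate phosphate buffer, 10 mM Na+, pH 4.0, incubated aerobically 4 h. Diluted into 5 mM Tris/0.5 mM EDTA pH 8.0 with 100 nM Hoechst 33258; fluorescence (ex 355/em 460 nm) read before and after heat denaturation (95 °C, 5 min), ice chill and room-temperature renaturation. Cross-linked fraction computed against drug-free controls; ICL50 = drug concentration giving 50% cross-linked DNA.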

Some results are limits rather than exact numbers.

On to `CO[C@@]12[C@H](COC(N)=O)C3=C(C(=O)C(C)=C(NCCCCNC4=C(C)C(=O)C5=C(C4=O)[C@@H](OC(N)=O)[C@@]4(OC)[C@H]6N[C@H]6CN54)C3=O)N1C[C@@H]1N[C@@H]12`, for which the K app with Nucleic Acid [1] worked out at 50000 M⁻¹. This molecule also showed a GI50 in the experiment on Tumor Cell line of 69.2 µM. Moreover, the ICL50 with Nucleic Acid [2] is > 200 µM; in the experiment on Nucleic Acid [3] it was 2.6 µM; with Nucleic Acid [6], “Infinity”; in the experiment with Nucleic Acid [8], 3.8 µM. Further, the figures for the Cross linking with Nucleic Acid [4] and in the experiment with Nucleic Acid [7] were 0.6% and < 10%, respectively. In addition, the ICL5 in the experiment on Nucleic Acid [5] amounted to 20 µM.

For the molecule `CO[C@@]12[C@H](COC(N)=O)C3=C(C(O)=C(C)/C(=N\CCCN(C)CCC/N=C4/C(=O)C5=C(C(O)=C4C)N4CC6NC6[C@]4(OC)[C@@H]5COC(N)=O)C3=O)N1C[C@@H]1N[C@@H]12` (some centres not stated), the K app in the experiment on Nucleic Acid [1] was 80000 M⁻¹. Also, growth with Tumor Cell line was halved (GI50) at 2.51 µM. Moreover, the ICL50 stood at 20 µM in the experiment on Nucleic Acid [2], 1.5 µM in the experiment on Nucleic Acid [3], 150 µM in the experiment with Nucleic Acid [6] and 0.5 µM with Nucleic Acid [10]. In the experiment on Nucleic Acid [9], this molecule showed a Cross linking of 1.8%. The molecule further gave an ICL5 with Nucleic Acid [5] of 10 µM. The same molecule yielded an inhibition with Nucleic Acid [11] of 10%.

With `CO[C@@]12[C@H](COC(N)=O)C3=C(C(=O)C(C)=C(N)C3=O)N1C[C@@H]1N[C@@H]12` [MITOMYCIN], the K app in the experiment on Nucleic Acid [1] was 17000 M⁻¹. This molecule showed a GI50 with Tumor Cell line of 0.832 µM. For the same molecule, the ICL50 was > 200 µM with Nucleic Acid [12], 10 µM in the experiment on Nucleic Acid [3] and “Infinity” in the experiment with Nucleic Acid [6]. This molecule returned an ICL5 in the experiment on Nucleic Acid [5] of 55 µM.

For `CO[C@@]12[C@H](COC(N)=O)C3=C(C(=O)C(C)=C(NCCCCCCCCCCCCNC4=C(C)C(=O)C5=C(C4=O)[C@@H](OC(N)=O)[C@@]4(OC)[C@H]6N[C@H]6CN54)C3=O)N1C[C@@H]1N[C@@H]12`, growth in the experiment with Tumor Cell line was halved (GI50) at 4.47 µM. Also, the Cross linking in the experiment with Nucleic Acid [7] turned out to be 10%. The molecule also registered an ICL50 with Nucleic Acid [10] of 1.7 µM.

In general, GI50 refers to the concentration that inhibits growth by half. A low value points to greater sensitivity of the cells. For orientation: inhibition means the change of the read-out against control, counted positive when it falls.
